Source: PubChem (Johns Hopkins Ion Channel Center)
hERG protect: hERG (human) protection from proarrhythmic block. Q12809. CHO-hERG, FluxOR thallium flux, dofetilide IC70 present. activation (rescue from dofetilide block), less the hit threshold, % at 10 µM. actives 0.51% (n = 310,000). AID 1511;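 active means activation above the mean of controls blocked by dofetilide plus 5 SD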;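 further: thallium influx through hERG after potassium depolarization seen as dye fluorescence rise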
KCNK3 inh: human KCNK3 channel inhibition, primary screen; B-score at 10 µM; CHO-KCNK3 thallium flux, FluxOR fluorescence; active compounds read low; actives 0.84% (n = 340,000); O14649;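 active means B-score under library mean minus 4 SD, starting fluorescence ratio at most library mean plus 5 SD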;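 further: more negative B-score means stronger inhibition of thallium flux through KCNK3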
Target sequence (O14649 whole entry, looked up): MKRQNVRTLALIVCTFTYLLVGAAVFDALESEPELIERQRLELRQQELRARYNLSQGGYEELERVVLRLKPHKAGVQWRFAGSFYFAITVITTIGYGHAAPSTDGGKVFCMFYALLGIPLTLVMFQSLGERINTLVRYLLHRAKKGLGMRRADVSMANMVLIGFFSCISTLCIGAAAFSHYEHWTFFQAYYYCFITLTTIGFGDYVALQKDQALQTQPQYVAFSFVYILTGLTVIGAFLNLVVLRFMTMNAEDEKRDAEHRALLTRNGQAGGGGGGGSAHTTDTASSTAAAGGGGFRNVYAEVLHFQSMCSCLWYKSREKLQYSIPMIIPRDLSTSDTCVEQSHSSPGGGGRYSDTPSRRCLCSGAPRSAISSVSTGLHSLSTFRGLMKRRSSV
Kir21 block: Kir2.1 (mouse) channel inhibition. HEK293-Kir2.1, FluxOR thallium flux fluorescence; active compounds read low. B-score at 10 µM. actives 0.85% (n = 310,000). AID 1672;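 active means fluorescence ratio B-score at or below minus 3 SD of library scores, with starting-brightness B-score within 2 SD, cut at about -4.2 in these data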;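 further: channel flux triggered by added potassium and thallium sulfate stimulus; B-score of peak minus minimum fluorescence over baseline after thallium stimulus; more negative B-score means stronger Kir2.1 block with less thallium influx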
KCNK9 inh: human KCNK9 channel inhibition; B-score at 10 µM; AID 488922; HEK293 KCNK9, FluxOR thallium flux fluorescence; active compounds read low; actives 1.2% (n = 310,000);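 active means ratio B-score over 3 SD below the library mean, with starting fluorescence within 5 SD of its mean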;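 further: negative B-score means less thallium flux so channel inhibition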
KCNQ1 inh: human KCNQ1 channel inhibition | P51787 | CHO-K1 KCNQ1, FluxOR thallium flux fluorescence; active compounds read high | B-score at 10 µM | actives 1.3% (n = 310,000);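 active means compounds whose thallium flux B-score, printed positive for inhibition, exceeds three library SD while starting fluorescence stays within three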;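 further: channel opened by potassium depolarization with thallium stimulus after 20 min compound exposure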
KCNQ1 pot: potentiators or activators of human KCNQ1 potassium channel | actives 0.35% (n = 310,000) | B-score at 10 µM | CHO-K1 KCNQ1, thallium flux FluxOR fluorescence; active compounds read high;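 active means fluorescence ratio B-score, a plate-corrected score, at least three library SD, with initial intensity B-score within 5 SD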
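Material: CHO-K1 cells stably expressing KCNQ1. Medium: assay buffer for compound exposure, DMSO matched across wells. Reagent: K+/Tl+ depolarizing stimulus. Compound dosing: single-concentration screen. Times: 37 °C overnight plating, 90-min dark dye load, 20-min compound pretreatment. Technique: FluxOR Tl+ flux fluorescence.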
KCNK9 inh conf: human KCNK9 inhibitor confirmation. actives 43% (n = 4,900). shares compounds with KCNK9 inh. inhibition, % at 10 µM. HEK293 KCNK9 cells, FluxOR thallium flux fluorescence;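 active means thallium signal inhibited by more than 5 SD of the compound-free buffer control wells, on both duplicate plates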;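 further: 0% = assay buffer control wells without compound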
Kir21 sel: selectivity of KCNK9 modulators against mouse Kir2.1; Kir2.1 cells, FluxOR thallium flux fluorescence; actives 4% (n = 4,900); shares compounds with KCNK9 inh; AID 492993; inhibition, % at 10 µM;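 active means thallium signal drop more than 5 SD beyond the mean of the no-compound control wells, seen in both duplicate plates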;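 further: signal is fluorescence rise after thallium addition divided by baseline fluorescence; plate controls were assay buffer only for no effect and full block by chlorpromazine control for full effect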
KCNK9 uninduced: second counter-screen for KCNK9 modulators: effect in non-induced cells | shares compounds with KCNK9 inh | non-induced KCNK9-HEK293, FluxOR thallium flux | inhibition, % at 10 µM | actives 40% (n = 4,900) | AID 492997;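 active means thallium signal drop beyond 5 SD of the untreated control mean, on both duplicate plates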;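 further: plate controls were buffer only IC0 wells for no effect and SID17386958 at its maximal inhibitory level for full effect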
The depositor's hits bear a star; i = inactive; . = no result given; ! = repeats disagree. An excerpt weighted towards active compounds, which were near 3.7% of everything screened.

SMILES	hERG protect	KCNK3 inh	Kir21 block	KCNK9 inh	KCNQ1 inh	KCNQ1 pot	KCNK9 inh conf	Kir21 sel	KCNK9 uninduced
CC(NC(=O)Cn1nc(C(F)(F)F)c2c1CCC2)c1ccccc1 (configuration not stated)	-4	i	-0.17	i	i	i	i	i	30%*
CC(NS(=O)(=O)c1ccccc1)C(c1cccs1)N1CCN(c2ccccc2)CC1 (configuration not stated)	-5	i	0.09	i	i	i	.	.	.
CCOC(=O)/C=C/c1ccc2c(c1)S(=O)(=O)N(c1cccc(OC)c1)[C@H]2CC(=O)OCC	-8	i	-0.95	i	i	i	.	.	.
C=CCC(=O)N(CC)CC1CCCN(CCc2cccc(F)c2)C1 (configuration not stated)	0	i	0.16	-9.1*	i	i	i	i	i
CC(c1ccco1)N(C(=O)c1ccc(Cl)c([N+](=O)[O-])c1)c1ccccn1 (configuration not stated)	-8	i	-2.4	i	i	i	.	.	.
Clc1ccc(C2[C@H]3CN(Cc4cccnc4)[C@H](c4ccccc4)C34CC2(c2ccccc2)C4)cn1 (some centres not stated)	-6	i	-1.1	-9.8*	i	i	30%*	i	35%*
COc1ccc(/C=N/NC(=O)C2(C)NC(C)(C)Cc3ccccc32)cc1 (configuration not stated)	-11	i	0.01	i	i	i	.	.	.
COc1ccc([N+](=O)[O-])cc1N(CC(=O)NC(C(C)C)C(C)C)S(C)(=O)=O	-2	i	0.56	i	i	i	.	.	.
O=C1OC(Oc2ccccc2)(c2ccccc2)c2ccccc21 (configuration not stated)	-16	i	-0.24	-10*	i	i	52%*	i	48%*
O=C(c1oc2ccccc2c1CSCc1ccccc1)N1CCN(c2ncccn2)CC1	-13	i	-0.13	-9.6*	i	i	23%*	i	i
O=C(/C=C/c1ccc(Cl)c(C(F)(F)F)c1)N1CCN(c2ccccn2)CC1	-7	i	0.81	i	i	i	.	.	.
COc1cc(/C=C2\SC(=S)N(CCC(=O)Nc3ccccn3)C2=O)cc(OC)c1OC	-12	i	0.01	-8.3*	i	i	i	i	i
O=C(CSc1nc2ccccc2c(=O)n1-c1ccccc1)N1CCCc2ccccc21	-4	i	1	i	i	i	i	i	i
COc1ccccc1N1CCN(CC(O)COCCOc2ccc(Br)cc2)CC1 (configuration not stated)	-11	i	-1.6	i	i	i	.	.	.
O=C(CCSc1ccc(Cl)c(Cl)c1)NC12CC3CC(CC(C3)C1)C2	-7	i	0.27	i	i	i	i	i	i
CCOc1ccccc1N1CCN(C(=O)C2c3ccccc3Oc3ccccc32)CC1	-9	-9.3*	1.8	-12*	i	i	45%*	i	36%*
CCOCCCNC(=O)CN1C(=O)c2ccccc2Sc2ncccc21	-3	i	-0.1	i	i	i	.	.	.
COc1cccc(C(=O)NC(C)c2cccc3ccccc23)c1OC (configuration not stated)	-10	i	-2.5	i	i	i	.	.	.
COCc1cc(CN2CCCC(C(=O)c3cccc(C(F)(F)F)c3)C2)ccc1OC (configuration not stated)	-13	i	-0.37	i	i	i	i	i	i
CCN(C(=O)COC(=O)c1ccc(Cl)cc1N)C1CCCCC1	-13	i	0.77	i	i	i	i	i	i
Cc1ccc(CSCC(=O)NCc2ccc(F)cc2)cc1	-4	i	-0.3	i	i	i	.	.	.
O=C(NCCCN1CCOCC1)c1ccc(-c2ccc(Cl)cc2)o1	-20	i	0.02	i	i	i	.	.	.
O=c1c2ccccc2c(-c2cccc(C(F)(F)F)c2)nn1-c1ccccc1	-11	i	0.09	-8.8*	i	i	38%*	i	43%*
N#Cc1c(SCc2ccc(Cl)cc2)sc(C(=O)c2ccccc2)c1N	-6	i	1.8	-11*	i	i	26%*	i	34%*
Cc1ccc(CN2CCSc3ccc(C(=O)NC4CCN(Cc5ccccc5)CC4)cc32)cc1	-22	i	-0.49	i	7*	i	i	i	i
SMILES	hERG protect	KCNK3 inh	Kir21 block	KCNK9 inh	KCNQ1 inh	KCNQ1 pot	KCNK9 inh conf	Kir21 sel	KCNK9 uninduced
O=C1CSC(c2ccc3c(c2)OCO3)N1c1ccc(Oc2ccccc2)cc1 (configuration not stated)	-10	i	1.4	-14*	i	i	50%*	i	i
CCn1c(SCc2cccc(C)c2)nnc1-c1ccccc1	-14	i	-6.1*	i	i	i	i	i	i
CCCCCN(C(=O)CN1CCC(Cc2ccccc2)CC1)c1c(N)n(CCCC)c(=O)[nH]c1=O	-22	i	0.3	i	i	i	.	.	.
CN(C(=O)CSc1nnc(-c2c[nH]c3ccccc23)n1C1CC1)C1CCS(=O)(=O)C1 (configuration not stated)	.	i	.	.	.	.	.	.	.
CCc1nc2ccccc2nc1N1CCN(S(=O)(=O)c2c(C)cc(Cl)cc2C)CC1	-10	i	1.1	i	i	i	i	i	i
CC1(C)Cn2c(nc(=O)c3c2NCN(CCc2ccccc2)C3)S1	-8	i	-1.8	i	i	i	.	.	.
CCOCCCNC(C(=O)Nc1ccc(OC)c(Cl)c1)c1ccccc1 (configuration not stated)	-7	i	0.76	i	i	i	.	.	.
CCc1ccccc1NC(=O)/C(C#N)=C\c1ccc(Sc2ccccc2)o1	-3	-9.4*	0.6	-11*	i	i	40%*	i	49%*
N#Cc1ccc(-c2ccc3c(c2)OCO3)nc1SCC(=O)OCc1ccccc1	-8	i	0.5	-10*	i	i	i	i	27%*
Cc1cc(O)c(NC(=O)c2cc([N+](=O)[O-])ccc2Cl)cc1C	-17	i	-0.73	-14*	i	i	62%*	i	i
N#Cc1c(NC(=O)COC(=O)c2nccnc2N)sc2c1CCCC2	-12	i	-1.7	i	i	i	.	.	.
CCCCC(=O)Oc1ccccc1C1SCc2cc(C)c(C)cc2CS1	-9	i	-0.14	i	i	i	.	.	.
CCN(CC(=O)NC(=O)NC1CCCCC1)Cc1ccccc1	-7	i	-0.86	i	i	i	i	i	i
O=C(NC(=S)NCCC1=CCCCC1)c1ccccc1Br	1	i	-2.4	i	i	i	i	i	i
COc1cc(OC)nc(Oc2ccccc2C(=O)Oc2ccccc2Cl)n1	1	i	-3.6	-11*	i	i	42%*	i	28%*
